The record followed here is ChEMBL document CHEMBL3232782, “1,2,3,4,8,9,10,11-octahydrobenzo[j]phenanthridine-7,12-diones as new leads against Mycobacterium tuberculosis” (J Med Chem, 2014).

Converted amounts (≈) assume the structure as drawn.

The assay relates to Mycobacterium tuberculosis variant bovis. As to the kind of experiment: Antimycobacterial activity against Mycobacterium bovis AN5 expressing luciferase assessed as growth inhibition after 6 days by luminometry. Particulars: AN5, 144 h. It counts as functional. The method, boiled down: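 Strains carried pSMT1 luxAB reporter plasmid. DMSO stocks 10 mM, serially diluted in 7H9 + 10% FCS, triplicate wells. Filtered bacterial suspension at 50 000 RLU/mL. Luminescence read after 6 days using 1% n-decanal substrate. […] Growth temperatures: M.tb 37 °C; M. avium and M. bovis 39 °C.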
Turning to `CC(C)(C)C1CCc2ncc3c(c2C1)C(=O)C1=C(C3=O)C2CCC1C2` (centres undefined), the MIC (as a rule, the lowest concentration that inhibits growth of the organism) was found to be 0.78 µM (≈ 0.262 µg/mL). Next, `CCOC(=O)C1CCc2ncc3c(c2C1)C(=O)C1=C(C3=O)C2CCC1C2` (centres undefined): 0.09 µM (≈ 0.0316 µg/mL). The result for `CCOC(=O)C1CCc2ncc3c(c2C1)C(=O)C1=C(C3=O)C2CCC1CC2` (centres undefined) reads 0.57 µM (≈ 0.208 µg/mL).

Take `NNC(=O)c1ccncc1` [ISONIAZID]: the MIC turned out to be 0.08 µM (≈ 0.011 µg/mL).
